This note sets out measurements from ChEMBL document CHEMBL3393017, “Flavokawains B and C, melanogenesis inhibitors, isolated from the root of Piper methysticum and synthesis of analogs” (Bioorg Med Chem Lett, 2015).

The nature of test [1]: (§1) Antimelanogenic activity in mouse B16F10 cells assessed as inhibition of melanin production after 4 days. In kind it is functional, cell-based. Conditions: B16-F10, 96 h; call rule not given here. Summed up: (§2)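 MSH-activated B16 melanoma cells were treated in triplicate, with the medium changed daily. After 4 d the cells were lysed in 1 N NaOH, and relative melanin in the lysate was read at 400 nm. Compounds were screened at 10 ppm, and those giving >50% inhibition were retested at other concentrations to derive IC50. Viability was checked by crystal violet staining read at 590 nm.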

Another test addresses T1, Tyrosinase (Agaricus bisporus, UniProt O42713).
T1 sequence (O42713 whole entry): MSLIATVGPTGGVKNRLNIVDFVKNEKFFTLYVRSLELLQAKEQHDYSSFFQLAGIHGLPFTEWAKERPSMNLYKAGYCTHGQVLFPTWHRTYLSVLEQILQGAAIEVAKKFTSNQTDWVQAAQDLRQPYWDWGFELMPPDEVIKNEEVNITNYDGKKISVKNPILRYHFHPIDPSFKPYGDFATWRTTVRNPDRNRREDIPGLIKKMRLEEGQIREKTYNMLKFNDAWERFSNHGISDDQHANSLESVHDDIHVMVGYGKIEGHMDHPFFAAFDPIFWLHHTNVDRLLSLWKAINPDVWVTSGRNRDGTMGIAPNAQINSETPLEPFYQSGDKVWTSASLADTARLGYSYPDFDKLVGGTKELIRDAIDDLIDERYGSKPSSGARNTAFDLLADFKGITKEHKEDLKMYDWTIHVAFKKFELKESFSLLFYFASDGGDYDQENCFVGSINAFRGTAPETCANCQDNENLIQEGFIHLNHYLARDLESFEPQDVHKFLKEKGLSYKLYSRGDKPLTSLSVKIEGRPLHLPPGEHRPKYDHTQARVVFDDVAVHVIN
As to the kind of experiment: Inhibition of mushroom tyrosinase using L-tyrosine as substrate after 20 mins by microplate reader.

The next test concerns B16-F10. Described as §1. In kind it is functional, cell-based. Summed up: as §2

In general, IC50 refers to the midpoint of a concentration-inhibition curve. As to `COc1cc(O)c(C(=O)/C=C/c2c(C)cccc2C)c(OC)c1`, the IC50 in test [1] was 9.9 µM; against Tyrosinase, “Not Active”.

Consider `COc1cc(O)c(C(=O)/C=C/c2ccccc2C(C)C)c(OC)c1`, for which the values for the IC50 (in test [1]; at Tyrosinase) were 2.7 µM and “Not Active”, respectively.

Turning to `COc1cc(O)c(C(=O)/C=C/c2ccccc2O)c(OC)c1`, the concentration for half-maximal inhibition (IC50) in test [1] was 2.3 µM; against Tyrosinase, “Not Active”.

In the case of `COc1cc(O)c(C(=O)/C=C/c2ccc(O)cc2O)c(OC)c1`, the half-maximal inhibitory concentration (IC50) was 3.4 µM in test [1] and “Not Active” against Tyrosinase.

Regarding `COc1cc(O)c(C(=O)/C=C/c2ccccc2)c(OC)c1` [FLAVOKAWAIN B], the IC50 was 7.7 µM in test [1] and “Not Active” against Tyrosinase. Further, the inhibition result in the test with B16-F10 was “Dose-dependent effect”.

Take `CCc1ccccc1/C=C/C(=O)c1c(O)cc(OC)cc1OC`: the values for the half-inhibitory concentration (IC50) (in test [1]; against Tyrosinase) were 2.5 µM and “Not Active”, respectively.

For the molecule `COc1cc(O)c(C(=O)/C=C/c2cccc(O)c2)c(OC)c1`, the values for the IC50 (in test [1]; at Tyrosinase) were 9.9 µM and “Not Active”, respectively.

`COc1ccc(/C=C/C(=O)c2c(O)cc(OC)cc2OC)c(OC)c1`: the IC50 entry against Tyrosinase is “Not Active”.

As to `COc1cc(O)c(C(=O)/C=C/c2ccc(O)c(O)c2)c(OC)c1`, the IC50 in test [1] is 31.6 µM; against Tyrosinase, “Not Active”.

For the molecule `O=c1cc(CO)occ1O` [KOJIC ACID], the half-maximal inhibitory concentration (IC50) in test [1] was greater than 500 µM.

On to `COc1cc(O)c(C(=O)/C=C/c2ccc(O)cc2)c(OC)c1` [FLAVOKAWAIN C], for which the IC50 in test [1] was 6.9 µM; against Tyrosinase it was “Not Active”. Further, the inhibition result with B16-F10 was “Dose-dependent effect”.

As to `COc1cc(O)c(C(=O)/C=C/c2ccccc2C)c(OC)c1`, the IC50 in test [1] was 3 µM; against Tyrosinase, “Not Active”.

Turning to `COc1ccc(/C=C/C(=O)c2c(O)cc(OC)cc2OC)cc1` [FLAVOKAWAIN A], the 50% inhibitory concentration (IC50) entry on Tyrosinase is given as “Not Active”.

Take `COc1cccc(/C=C/C(=O)c2c(O)cc(OC)cc2OC)c1`: the figures for the concentration for half-maximal inhibition (IC50) (in test [1]; against Tyrosinase) were 3.1 µM and “Not Active”, respectively.

Take `COc1cc(O)c(C(=O)/C=C/c2ccccc2OC)c(OC)c1`: the half-inhibitory concentration (IC50) is 3.8 µM in test [1] and “Not Active” on Tyrosinase.
